Experimental data: ChEMBL document CHEMBL3596123, “Identification of pyrazine-based TrkA inhibitors: design, synthesis, evaluation, and computational modeling studies” (Medchemcomm, 2014)

Tests used:
[1] = molecular target: T1, High affinity nerve growth factor receptor (Homo sapiens, UniProt P04629); assay: Inhibition of human recombinant TrkA using ATP and 5FAM tagged TrkA peptide substrate incubated for 60 mins by microfluidics assay
Procedure, shortened: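 TrkA enzyme at 2 nM, preincubated 60 min with inhibitor in HEPES/MgCl2/DTT kinase buffer. Reaction started with ATP 190 µM and 5FAM-TrkA peptide 1.5 µM (running). Twelve-point half-log series, 0.2 mM–0.632 nM final. Stopped at 10–20% conversion of uninhibited control. Phospho-product separated by microfluidic read. Curves fit to one-phase exponential decay, IC50 from the half-life, duplicate, mean ± SD.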
Target sequence in this assay (P04629 whole entry): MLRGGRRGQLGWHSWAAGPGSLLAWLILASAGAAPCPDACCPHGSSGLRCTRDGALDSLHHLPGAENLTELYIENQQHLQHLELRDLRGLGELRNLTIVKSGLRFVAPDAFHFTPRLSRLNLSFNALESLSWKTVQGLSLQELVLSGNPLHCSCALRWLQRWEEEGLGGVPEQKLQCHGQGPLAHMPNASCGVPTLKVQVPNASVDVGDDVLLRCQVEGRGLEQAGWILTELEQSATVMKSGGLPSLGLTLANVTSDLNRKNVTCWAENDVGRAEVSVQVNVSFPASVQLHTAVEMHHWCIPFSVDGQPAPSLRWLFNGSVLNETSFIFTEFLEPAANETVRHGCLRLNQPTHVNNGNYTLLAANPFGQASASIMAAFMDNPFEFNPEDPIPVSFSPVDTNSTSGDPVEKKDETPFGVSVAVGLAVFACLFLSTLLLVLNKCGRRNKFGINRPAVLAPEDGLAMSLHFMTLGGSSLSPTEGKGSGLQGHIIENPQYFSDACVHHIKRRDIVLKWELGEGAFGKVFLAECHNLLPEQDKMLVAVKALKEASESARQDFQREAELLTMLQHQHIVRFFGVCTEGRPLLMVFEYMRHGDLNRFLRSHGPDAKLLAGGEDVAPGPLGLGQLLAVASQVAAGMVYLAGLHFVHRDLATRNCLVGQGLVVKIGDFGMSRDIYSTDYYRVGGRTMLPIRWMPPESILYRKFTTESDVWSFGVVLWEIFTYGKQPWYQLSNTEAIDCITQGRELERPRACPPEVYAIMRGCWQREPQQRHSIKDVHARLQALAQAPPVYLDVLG

[2] = molecular target: T1, High affinity nerve growth factor receptor; assay: Inhibition of human recombinant TrkA at 20 uM using ATP and 5FAM tagged TrkA peptide substrate incubated for 60 mins by microfluidics assay
Procedure, shortened: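 TrkA enzyme at 2 nM, preincubated with inhibitor 60 min with shaking in HEPES kinase buffer (MgCl2, DTT, Brij-35, Tween 20), then ATP (190 µM running) and 5FAM-labelled TrkA peptide (1.5 µM) added. Run to 10–20% conversion in no-inhibitor wells. Product/substrate peaks separated by microfluidic mobility-shift read. Single point at 20 µM inhibitor, quadruplicate.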
Target sequence in this assay (P04629 33-796 limits assumed): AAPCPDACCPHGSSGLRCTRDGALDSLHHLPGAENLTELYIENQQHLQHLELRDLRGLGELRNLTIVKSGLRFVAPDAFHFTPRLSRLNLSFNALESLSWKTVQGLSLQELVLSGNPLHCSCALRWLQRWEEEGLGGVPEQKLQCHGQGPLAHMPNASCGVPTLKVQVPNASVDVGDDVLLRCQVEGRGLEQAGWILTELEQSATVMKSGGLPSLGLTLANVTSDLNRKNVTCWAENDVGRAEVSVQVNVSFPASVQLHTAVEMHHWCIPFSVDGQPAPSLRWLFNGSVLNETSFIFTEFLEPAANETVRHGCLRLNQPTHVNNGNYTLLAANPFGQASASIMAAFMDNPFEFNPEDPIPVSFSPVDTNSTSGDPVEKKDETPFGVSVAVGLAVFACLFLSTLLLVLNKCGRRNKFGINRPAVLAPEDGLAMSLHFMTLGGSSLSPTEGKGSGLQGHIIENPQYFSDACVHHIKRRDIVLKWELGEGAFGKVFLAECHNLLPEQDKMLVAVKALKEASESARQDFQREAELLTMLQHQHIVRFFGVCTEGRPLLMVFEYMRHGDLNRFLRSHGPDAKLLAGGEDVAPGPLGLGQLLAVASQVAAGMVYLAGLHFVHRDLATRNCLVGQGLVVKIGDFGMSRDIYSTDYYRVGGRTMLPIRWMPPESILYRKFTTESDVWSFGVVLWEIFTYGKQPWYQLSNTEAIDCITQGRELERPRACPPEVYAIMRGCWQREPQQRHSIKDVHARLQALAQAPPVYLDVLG

[3] = molecular target: Vascular endothelial growth factor receptor 2 (Homo sapiens, UniProt P35968); assay: Inhibition of KDR (unknown origin) using ATP and 5FAM tagged TrkA peptide substrate incubated for 60 mins by microfluidics assay
Sequence of Vascular endothelial growth factor receptor 2 (P35968 whole entry): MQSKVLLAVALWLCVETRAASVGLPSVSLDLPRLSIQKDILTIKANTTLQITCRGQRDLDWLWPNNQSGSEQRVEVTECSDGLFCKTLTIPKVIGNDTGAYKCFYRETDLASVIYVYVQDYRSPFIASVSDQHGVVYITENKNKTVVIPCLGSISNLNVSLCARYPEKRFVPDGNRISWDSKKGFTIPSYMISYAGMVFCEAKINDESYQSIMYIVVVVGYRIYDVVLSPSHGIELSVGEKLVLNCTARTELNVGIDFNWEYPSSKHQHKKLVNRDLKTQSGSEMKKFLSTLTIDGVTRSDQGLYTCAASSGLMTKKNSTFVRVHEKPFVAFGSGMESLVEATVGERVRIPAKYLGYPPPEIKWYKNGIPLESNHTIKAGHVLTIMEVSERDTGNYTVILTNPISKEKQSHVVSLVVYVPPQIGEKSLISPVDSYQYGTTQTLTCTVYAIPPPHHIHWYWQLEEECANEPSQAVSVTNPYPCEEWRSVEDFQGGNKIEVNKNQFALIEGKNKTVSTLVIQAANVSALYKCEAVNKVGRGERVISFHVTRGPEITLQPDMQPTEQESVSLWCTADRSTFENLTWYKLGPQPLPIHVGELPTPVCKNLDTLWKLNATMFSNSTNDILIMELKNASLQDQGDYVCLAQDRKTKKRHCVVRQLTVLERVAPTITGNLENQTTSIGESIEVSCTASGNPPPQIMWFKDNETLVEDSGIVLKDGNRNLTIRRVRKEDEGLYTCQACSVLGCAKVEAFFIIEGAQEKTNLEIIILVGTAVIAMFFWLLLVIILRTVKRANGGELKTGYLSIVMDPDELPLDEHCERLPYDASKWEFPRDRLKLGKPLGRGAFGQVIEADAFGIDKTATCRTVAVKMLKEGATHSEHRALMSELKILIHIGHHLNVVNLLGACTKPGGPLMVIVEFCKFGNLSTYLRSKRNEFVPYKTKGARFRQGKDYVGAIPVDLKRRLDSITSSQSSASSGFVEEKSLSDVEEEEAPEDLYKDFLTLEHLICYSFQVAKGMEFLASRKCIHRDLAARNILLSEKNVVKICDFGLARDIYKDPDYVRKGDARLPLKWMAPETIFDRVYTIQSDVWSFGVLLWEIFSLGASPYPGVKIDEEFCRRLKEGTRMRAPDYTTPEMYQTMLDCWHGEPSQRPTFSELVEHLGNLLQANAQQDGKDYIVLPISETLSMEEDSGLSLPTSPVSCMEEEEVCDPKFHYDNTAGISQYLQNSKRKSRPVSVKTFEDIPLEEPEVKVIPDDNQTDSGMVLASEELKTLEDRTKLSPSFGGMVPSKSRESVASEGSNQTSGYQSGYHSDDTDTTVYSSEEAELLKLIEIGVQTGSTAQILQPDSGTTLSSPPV

Ephrin type-B receptor 2 = molecular target: T2, Ephrin type-B receptor 2 (Homo sapiens, UniProt P29323); assay: Inhibition of EphB2 (unknown origin) using ATP and 5FAM tagged TrkA peptide substrate incubated for 60 mins by microfluidics assay
T2 sequence (P29323 whole entry): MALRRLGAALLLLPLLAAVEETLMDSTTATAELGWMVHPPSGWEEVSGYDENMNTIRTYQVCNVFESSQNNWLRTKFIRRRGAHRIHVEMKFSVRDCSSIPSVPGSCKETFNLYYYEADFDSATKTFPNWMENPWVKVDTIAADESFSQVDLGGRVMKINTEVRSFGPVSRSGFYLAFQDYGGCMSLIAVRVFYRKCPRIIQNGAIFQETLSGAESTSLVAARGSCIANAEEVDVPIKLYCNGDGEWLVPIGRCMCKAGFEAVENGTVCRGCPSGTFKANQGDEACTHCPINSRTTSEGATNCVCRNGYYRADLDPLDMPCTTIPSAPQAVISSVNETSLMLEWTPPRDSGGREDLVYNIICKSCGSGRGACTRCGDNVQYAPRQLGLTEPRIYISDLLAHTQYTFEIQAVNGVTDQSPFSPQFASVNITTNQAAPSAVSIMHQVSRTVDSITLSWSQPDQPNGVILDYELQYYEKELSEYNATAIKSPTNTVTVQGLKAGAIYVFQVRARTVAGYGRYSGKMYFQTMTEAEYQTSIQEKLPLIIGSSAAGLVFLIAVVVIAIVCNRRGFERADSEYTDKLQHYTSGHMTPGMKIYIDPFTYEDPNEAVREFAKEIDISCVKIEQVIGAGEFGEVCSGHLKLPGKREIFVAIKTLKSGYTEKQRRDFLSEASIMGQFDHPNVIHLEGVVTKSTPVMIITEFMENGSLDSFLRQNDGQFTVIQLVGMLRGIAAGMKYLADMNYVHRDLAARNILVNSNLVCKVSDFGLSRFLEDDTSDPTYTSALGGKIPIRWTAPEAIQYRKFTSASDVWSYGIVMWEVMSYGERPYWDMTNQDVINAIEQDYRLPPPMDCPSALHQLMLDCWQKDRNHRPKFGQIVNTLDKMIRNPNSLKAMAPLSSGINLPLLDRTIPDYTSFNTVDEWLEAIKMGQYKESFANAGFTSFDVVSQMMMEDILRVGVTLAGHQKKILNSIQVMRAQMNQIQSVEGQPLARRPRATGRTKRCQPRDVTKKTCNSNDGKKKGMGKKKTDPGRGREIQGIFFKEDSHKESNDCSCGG

Row | SMILES | IC50 [1] [µM] | inhibition [2] [%] | IC50 [3] [µM] | IC50 (Ephrin type-B receptor 2) [µM]
1 | O=C(Nc1cccc(Oc2cncc(Cl)n2)c1)Nc1cccc(C(F)(F)F)c1 | 3.5 |  |  | 
2 | CC(C)(C)c1ccc(NC(=O)Nc2cccc(Oc3cncc(-c4cncnc4)n3)c2)cc1 |  | 49.6 |  | 
3 | Cn1cc(-c2cncc(Oc3cccc(NC(=O)Nc4cc(C(C)(C)C)nn4C)c3)n2)cn1 |  | 61.1 |  | 
4 | CC(C)c1ccc(NC(=O)Nc2cccc(Oc3cncc(-c4cnn(C)c4)n3)c2)cc1 |  | 56.3 |  | 
5 | COc1ccc(-c2cncc(Oc3cccc(NC(=O)Nc4ccc(C(C)(C)C)cc4)c3)n2)cc1 |  | 33.8 |  | 
6 | COc1ccc(-c2cncc(Oc3cccc(NC(=O)Nc4cc(C(C)(C)C)nn4C)c3)n2)cc1 |  | 15.5 |  | 
7 | O=C(Nc1cccc(Oc2cncc(-c3cncnc3)n2)c1)Nc1cccc(C(F)(F)F)c1 |  | 69.3 |  | 
8 | CC(C)(C)c1ccc(NC(=O)Nc2cccc(Oc3cncc(-c4ccsc4)n3)c2)cc1 |  | 27.7 |  | 
9 | Nc1ccc(-c2cncc(-c3cncnc3)n2)cc1 |  | 77 |  | 
10 | CC(C)(C)c1cc(NC(=O)Nc2cccc(Oc3cncc(Cl)n3)c2)no1 | > 100 |  |  | 
11 | Cn1cc(-c2cncc(Oc3cccc(NC(=O)Nc4ccc(C(C)(C)C)cc4)c3)n2)cn1 |  | 86.9 |  | 
12 | CC(C)(C)c1cc(NC(=O)Nc2cccc(Oc3cncc(-c4ccsc4)n3)c2)on1 |  | 69 |  | 
13 | CC(C)(C)c1ccc(NC(=O)Nc2cccc(Oc3cncc(-c4ccc(F)cc4)n3)c2)cc1 |  | 32.2 |  | 
14 | CC(C)(C)c1ccc(NC(=O)Nc2cccc(Oc3cncc(-c4ccc(S(C)(=O)=O)cc4)n3)c2)cc1 |  | 46.7 |  | 
15 | CC(C)c1ccc(NC(=O)Nc2cccc(Oc3cncc(-c4ccsc4)n3)c2)cc1 | 0.87 | 99.2 |  | 
16 | Cn1cc(-c2cncc(Oc3cccc(NC(=O)Nc4cccc(C(F)(F)F)c4)c3)n2)cn1 | 0.53 | 92 |  | 
17 | Cn1cc(-c2cncc(Oc3cccc(NC(=O)Nc4cc(C(C)(C)C)no4)c3)n2)cn1 |  | 48.8 |  | 
18 | O=C(Nc1cccc(Oc2cncc(-c3ccc(F)cc3)n2)c1)Nc1cccc(C(F)(F)F)c1 |  | 27.1 |  | 
19 | CC(C)c1ccc(NC(=O)Nc2cccc(Oc3cncc(-c4ccc(S(C)(=O)=O)cc4)n3)c2)cc1 | 0.42 | 96.9 |  | 
20 | COc1ccc(-c2cncc(Oc3cccc(NC(=O)Nc4ccc(C(C)C)cc4)c3)n2)cc1 | 0.38 | 98 |  | 
21 | Cn1nc(C(C)(C)C)cc1NC(=O)Nc1cccc(Oc2cncc(-c3ccc(F)cc3)n2)c1 |  | 26.9 |  | 

Row | SMILES | IC50 [1] [µM] | inhibition [2] [%] | IC50 [3] [µM] | IC50 (Ephrin type-B receptor 2) [µM]
22 | Nc1ccc(-c2cncc(Cl)n2)cc1 |  | 47 |  | 
23 | CC(C)c1ccc(NC(=O)Nc2cccc(Oc3cncc(-c4ccc(F)cc4)n3)c2)cc1 |  | 56.9 |  | 
24 | Cn1cc(-c2cncc(-c3ccc(NC(=O)Nc4cc(C(C)(C)C)nn4C)cc3)n2)cn1 | 0.012 | 99.7 |  | 
25 | Cn1cc(-c2cncc(-c3ccc(N)cc3)n2)cn1 |  | 46 |  | 
26 | COc1ccc(-c2cncc(Oc3cccc(NC(=O)Nc4cccc(C(F)(F)F)c4)c3)n2)cc1 | 1.6 | 95.5 |  | 
27 | CS(=O)(=O)c1ccc(-c2cncc(Oc3cccc(NC(=O)Nc4cccc(C(F)(F)F)c4)c3)n2)cc1 | 1.7 | 90.8 |  | 
28 | CC(C)(C)c1cc(NC(=O)Nc2cccc(Oc3cncc(-c4ccsc4)n3)c2)no1 | 0.039 | 100 | > 2 | > 2
29 | CC(C)(C)c1cc(NC(=O)Nc2cccc(Oc3cncc(-c4cncnc4)n3)c2)on1 |  | 79.4 |  | 
30 | Nc1ccc(-c2cncc(-c3ccsc3)n2)cc1 |  | 17 |  | 
31 | CC(C)(C)c1cc(NC(=O)Nc2cccc(Oc3cncc(-c4ccc(F)cc4)n3)c2)on1 |  | 47.2 |  | 
32 | Cn1nc(C(C)(C)C)cc1NC(=O)Nc1cccc(Oc2cncc(-c3ccsc3)n2)c1 |  | 26.8 |  | 
33 | CC(C)(C)c1cc(NC(=O)Nc2cccc(Oc3cncc(-c4ccc(S(C)(=O)=O)cc4)n3)c2)no1 | 0.092 | 96.5 |  | > 2
34 | O=C(Nc1cccc(Oc2cncc(-c3ccsc3)n2)c1)Nc1cccc(C(F)(F)F)c1 | 1.1 | 96.2 |  | 
35 | CC(C)(C)c1cccc(NC(=O)Nc2cccc(Oc3cncc(Cl)n3)c2)c1 | > 100 |  |  | 
36 | CC(C)c1ccc(NC(=O)Nc2cccc(Oc3cncc(-c4cncnc4)n3)c2)cc1 |  | 28.2 |  | 
37 | CC(C)(C)c1cc(NC(=O)Nc2cccc(Oc3cncc(-c4ccc(F)cc4)n3)c2)no1 | 0.022 | 100 | > 2 | > 2
38 | Cn1nc(C(C)(C)C)cc1NC(=O)Nc1cccc(Oc2cncc(-c3ccc(S(C)(=O)=O)cc3)n2)c1 | 0.49 | 94 |  | 
39 | COc1ccc(-c2cncc(Oc3cccc(NC(=O)Nc4cc(C(C)(C)C)on4)c3)n2)cc1 | 0.047 | 98.6 | > 2 | > 2
40 | COc1ccc(-c2cncc(Oc3cccc(NC(=O)Nc4cc(C(C)(C)C)no4)c3)n2)cc1 |  | 37.2 |  | 
41 | Cn1cc(-c2cncc(Oc3cccc(NC(=O)Nc4cc(C(C)(C)C)on4)c3)n2)cn1 | 0.024 | 101 |  | 
